This is an account of results in ChEMBL document CHEMBL3108742, “Structurally diverse low molecular weight activators of the mammalian pre-mRNA 3' cleavage reaction” (Bioorg Med Chem, 2014).

Calls of active or inactive are those of the source. The rule behind the calls is not given here.

Assay [1] concerns HeLa. In words: Induction of [alpha-32P]-UTP-labeled Simian virus 40 late pre-mRNA 3' cleavage treated with 3' cleavage factors from human HeLa cell nuclear extract after 2 hrs by PAGE analysis. It is filed as cell-based. To be noted: Betapolyomavirus macacae. The method, boiled down: (§1)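 Partially purified HeLa nuclear extract cleavage factors (DEAE fractions CPSF, CstF, CFm; ammonium sulfate-concentrated, dialyzed against 20 mM Na-HEPES pH 7.9 buffer) incubated with radiolabeled SV40 late poly(A) signal substrate (1–5 nM). Reaction mix: tRNA 0.1 mg/mL, 2 mM EDTA, 2 mM 2'-dATP, 2.5% polyvinyl alcohol, 10 mM HEPES pH 7.9, 25 mM ammonium sulfate, activator replacing creatine phosphate. Run 2 h at 30 °C; Proteinase K treatment, 6% denaturing gel.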

Assay [2] has as its system HeLa. In words: Induction of [alpha-32P]-UTP-labeled Simian virus 40 late pre-mRNA 3' cleavage at 25 to 200 uM treated with 3' cleavage factors from human HeLa cell nuclear extract after 2 hrs by PAGE analysis. It is filed as cell-based. To be noted: Betapolyomavirus macacae. The method, boiled down: (§2)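 Radiolabeled substrate (1–5 nM) derived from the SV40 late poly(A) signal was incubated with DEAE-sepharose CPSF, CstF and CFm fractions from HeLa nuclear extract. Test agent replaced 50 mM creatine phosphate. Reaction mix contained tRNA, 2 mM EDTA, 2 mM 2′-dATP, 2.5% polyvinyl alcohol and 10 mM HEPES pH 7.9, run at 30 °C for 2 h. Products were Proteinase K-digested, extracted, precipitated and resolved by 6% denaturing PAGE.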

Assay [3] deals with HeLa. Nature of the assay: Induction of [alpha-32P]-UTP-labeled Simian virus 40 late pre-mRNA 3' cleavage at 1 mM treated with 3' cleavage factors from human HeLa cell nuclear extract after 2 hrs by PAGE analysis. It is filed as cell-based. To be noted: Betapolyomavirus macacae. The method, boiled down:
as §2

The test system of assay [4] is HeLa. Nature of the assay: Induction of [alpha-32P]-UTP-labeled Simian virus 40 late pre-mRNA 3' cleavage at >= 100 uM treated with 3' cleavage factors from human HeLa cell nuclear extract after 2 hrs by PAGE analysis relative to control. To be noted: Betapolyomavirus macacae. Type of assay: cell-based. The method, boiled down:
as §2

Assay [5] in a line: Inhibition of ABI2 (unknown origin) at 3 uM relative to control. More on the design: scale not given: the % may be the effect or the level left.
A short description of assay [6]: Inhibition of ABI2 (unknown origin).
The nature of assay [7]: Inhibition of ABI1 (unknown origin).
The subject of assay [8] is HeLa. In words: Induction of [alpha-32P]-UTP-labeled Simian virus 40 late pre-mRNA 3' cleavage at 200 nM treated with 3' cleavage factors from human HeLa cell nuclear extract after 2 hrs by PAGE analysis in presence of protein tyrosine phosphatase. It is filed as cell-based. To be noted: Betapolyomavirus macacae.
In assay [9] the test system is HeLa. Nature of the assay: Induction of [alpha-32P]-UTP-labeled Simian virus 40 late pre-mRNA 3' cleavage at 200 nM treated with 3' cleavage factors from human HeLa cell nuclear extract after 2 hrs by PAGE analysis in presence of calf intestinal alkaline phosphatase. It is filed as cell-based. To be noted: Betapolyomavirus macacae.
Assay [10] deals with T1, Protein phosphatase 1D (Homo sapiens, UniProt O15297).
T1 sequence (O15297 whole entry): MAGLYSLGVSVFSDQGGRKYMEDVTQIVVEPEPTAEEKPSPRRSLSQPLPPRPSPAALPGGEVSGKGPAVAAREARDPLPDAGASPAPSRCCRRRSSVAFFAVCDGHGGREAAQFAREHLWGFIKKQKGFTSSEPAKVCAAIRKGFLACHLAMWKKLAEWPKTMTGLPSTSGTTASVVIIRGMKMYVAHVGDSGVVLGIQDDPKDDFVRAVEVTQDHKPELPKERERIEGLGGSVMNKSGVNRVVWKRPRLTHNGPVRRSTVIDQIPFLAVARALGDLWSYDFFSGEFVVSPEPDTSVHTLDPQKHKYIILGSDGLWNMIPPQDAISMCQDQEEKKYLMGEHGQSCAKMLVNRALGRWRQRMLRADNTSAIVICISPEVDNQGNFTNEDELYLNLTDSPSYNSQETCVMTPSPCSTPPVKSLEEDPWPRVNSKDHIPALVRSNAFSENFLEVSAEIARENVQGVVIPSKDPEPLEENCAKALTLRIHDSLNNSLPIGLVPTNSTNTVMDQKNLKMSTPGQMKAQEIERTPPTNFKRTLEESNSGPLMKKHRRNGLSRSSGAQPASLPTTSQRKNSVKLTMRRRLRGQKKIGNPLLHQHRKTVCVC
In words: Inhibition of N-terminal His-tagged human PPM1D (1 to 420) assessed as phosphoric acid release after 30 mins.

The subject of assay [11] is HeLa. In words: Induction of [alpha-32P]-UTP-labeled Simian virus 40 late pre-mRNA 3' cleavage at 200 nM treated with 3' cleavage factors from human HeLa cell nuclear extract after 2 hrs by PAGE analysis. It is filed as cell-based. To be noted: Betapolyomavirus macacae. The essentials:
as §2

Assay [12] relates to HeLa. In words: Induction of [alpha-32P]-UTP-labeled Simian virus 40 late pre-mRNA 3' cleavage at 50 mM treated with 3' cleavage factors from human HeLa cell nuclear extract after 2 hrs by PAGE analysis. Type of assay: cell-based. To be noted: Betapolyomavirus macacae. The method, boiled down: as §1

For `CN(C)CCOP(=O)(O)O`, the outcome in assay [1] was inactive. As to `N=C(N)NCCC[C@H](N)C(=O)Nc1ccc2ccccc2c1`, in assay [2], the outcome was Active. For `N=C(N)NCCC[C@H](N)C(=O)Nc1cnc2ccccc2c1`, the result in assay [3] was inactive. Regarding `CNCCOP(=O)(O)O`, the result in [1] was inactive. The IC50 is the point on the concentration scale where inhibition reaches its midpoint. Turning to `CC1=CC(=O)CC(C)(C)[C@@]1(O)/C=C/C(C)=C\C(=O)O` [(+)-ABSCISIC ACID], the values for the Activity in assay [4] and in assay [5] were 10% and 15%, respectively. Besides, the IC50 in assay [6] was 70 nM; in assay [7] it was 60 nM. As to `N=C(N)NCCC[C@H](N)C(=O)Nc1ccccc1`, in assay [3], the outcome was inactive. By Ki is commonly meant the equilibrium dissociation constant of an inhibitor or competing ligand from its target. With `CC[C@H](C)[C@@H]1NC(=O)[C@H](Cc2ccc(OP(=O)(O)O)cc2)NC(=O)[C@H](CC(=O)O)NC(=O)[C@H](CCC(=O)O)N[C@H](C(N)=O)CSCC(=O)[C@H](Cc2ccccc2)NC(=O)[C@H](COP(=O)(O)O)NC1=O`, the outcome in assay [8] and in [11] was Active. Moreover, in assay [9], the outcome was inactive. The Ki in assay [10] came to 150 nM. `N[C@@H](COP(=O)(O)O)C(=O)O`: the result in assay [3] was inactive.

Consider `CC(=O)N[C@@H](CCCC[N+](C)(C)C)C(=O)N[C@@H](COP(=O)([O-])O)C(=O)O`, for which, in [3], the outcome was Active. `N=C(N)NCCC[C@H](N)C(=O)Nc1cccc2ccccc12`: the result in [3] was inactive. Regarding `C[N+](C)(C)CCOP(=O)(O)O`, in assay [3], the outcome was inactive.

In the case of `CN(CC(=O)O)C(=N)NP(=O)(O)O`, the outcome in assay [12] was Active. `N=C(N)NCCC[C@@H](C(=O)Nc1ccc2ccccc2c1)N1CCOCC1`: the outcome in [2] was Active.

`CCNC(=N)NCCC[C@H](N)C(=O)Nc1cccc2ccccc12`: the outcome in [3] was inactive. Turning to `C[N+](C)(C)CCCOP(=O)(O)O`, in [1], the outcome was inactive.
